From ChEMBL document CHEMBL2040729, “Lead optimization of 17β-HSD1 inhibitors of the (hydroxyphenyl)naphthol sulfonamide type for the treatment of endometriosis” (J Med Chem, 2012)

Experiments:
Callithrix jacchus [1] = species: Callithrix jacchus; test: Inhibition of mormoset placenta microsomal 17betaHSD2 using [3H]E2 as substrate at 50 nM after 20 mins by radioflow detection assay
[2] = biological target: T1, 17-beta-hydroxysteroid dehydrogenase type 2 (Homo sapiens, UniProt P37059); test: Inhibition of human placenta microsomal 17betaHSD2 using [3H]E2 as substrate after 20 mins by radioflow detection assay
T1 sequence (P37059 whole entry): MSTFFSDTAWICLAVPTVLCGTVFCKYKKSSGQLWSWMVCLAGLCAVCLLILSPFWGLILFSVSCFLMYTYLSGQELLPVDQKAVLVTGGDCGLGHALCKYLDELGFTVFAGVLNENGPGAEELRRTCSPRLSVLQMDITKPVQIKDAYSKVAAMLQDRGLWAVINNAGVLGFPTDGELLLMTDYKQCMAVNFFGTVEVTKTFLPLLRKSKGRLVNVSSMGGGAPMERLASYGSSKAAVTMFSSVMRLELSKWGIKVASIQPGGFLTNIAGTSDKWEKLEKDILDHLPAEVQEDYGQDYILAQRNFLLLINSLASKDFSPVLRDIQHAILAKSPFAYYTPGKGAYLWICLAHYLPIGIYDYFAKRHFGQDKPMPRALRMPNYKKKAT
Method in brief: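 Microsomal (pellet) fraction of fresh human placenta incubated with NAD+ 1500 μM, compound, and unlabeled + [3H]-E2 (500 nM final) for 20 min at 37 °C. Stopped with 1 mM HgCl2, ether-extracted. Steroids separated by HPLC with radioflow detection, conversion computed. Mean of three determinations.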

[3] = biological target: T2, 17-beta-hydroxysteroid dehydrogenase type 1 (Homo sapiens, UniProt P14061); test: Inhibition of 17betaHSD1 in human T47D cells using [3H]E1 as substrate incubated for 30 mins prior to substrate addition measured after 30 mins by radioflow detection assay; format: cell-based
T2 sequence (P14061 whole entry): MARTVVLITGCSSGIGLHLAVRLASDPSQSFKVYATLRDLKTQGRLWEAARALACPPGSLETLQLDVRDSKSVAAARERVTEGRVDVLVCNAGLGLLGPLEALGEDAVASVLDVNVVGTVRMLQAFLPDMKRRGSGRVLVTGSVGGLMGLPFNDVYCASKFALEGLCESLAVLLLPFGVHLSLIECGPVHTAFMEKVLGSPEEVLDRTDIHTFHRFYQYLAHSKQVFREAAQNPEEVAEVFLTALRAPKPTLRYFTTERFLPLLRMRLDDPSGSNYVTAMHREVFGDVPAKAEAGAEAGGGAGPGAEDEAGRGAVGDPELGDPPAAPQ
Method in brief: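 T47D cells kept in RPMI 1640 with 10% FCS, glutamine, insulin-zinc, pyruvate, antibiotics. Seeded at 5 × 10^5 cells/well in DMEM with FCS, switched to serum-free DMEM after 24 h. Compound added in DMSO (1% final), 30 min preincubation at 37 °C, 5% CO2. Then unlabeled + [3H]-E1 (50 nM final) for 30 min. Steroids extracted into diethylether. Mean of three determinations.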

[4] = biological target: Estrogen receptor beta (Homo sapiens) (UniProt Q92731); test: Relative binding affinity to human recombinant ERbeta receptor using [3H]E2 as substrate after 1 hr by liquid scintillation counting relative to E2
Chain of Estrogen receptor beta (Homo sapiens) (Q92731 whole entry): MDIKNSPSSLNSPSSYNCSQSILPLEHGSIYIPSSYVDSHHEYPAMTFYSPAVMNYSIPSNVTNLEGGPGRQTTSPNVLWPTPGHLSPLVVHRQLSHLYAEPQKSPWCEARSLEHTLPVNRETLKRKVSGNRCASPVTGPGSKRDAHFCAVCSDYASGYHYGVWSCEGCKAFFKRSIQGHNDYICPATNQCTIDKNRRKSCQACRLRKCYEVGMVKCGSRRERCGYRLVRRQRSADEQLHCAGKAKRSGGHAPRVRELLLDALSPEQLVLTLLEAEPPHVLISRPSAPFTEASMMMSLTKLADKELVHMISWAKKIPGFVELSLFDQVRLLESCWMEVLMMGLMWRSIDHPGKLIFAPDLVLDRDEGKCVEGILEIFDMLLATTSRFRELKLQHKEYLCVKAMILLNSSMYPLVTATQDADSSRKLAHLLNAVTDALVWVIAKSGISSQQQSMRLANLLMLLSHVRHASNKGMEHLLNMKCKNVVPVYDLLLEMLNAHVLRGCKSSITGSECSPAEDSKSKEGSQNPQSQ
Method in brief: (§1)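 Recombinant human ERα or ERβ (0.25 pmol) incubated 1 h at rt with [3H]-E2 (10 nM) and compound in DMSO (5% final). Nonspecific binding defined with diethylstilbestrol 10 μM. Bound complex captured on hydroxyapatite, washed, resuspended in ethanol, counted by liquid scintillation. Concentrations displacing 50% of bound label compared with E2, which is set at 100%.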

[5] = biological target: T3, Estrogen receptor (Homo sapiens) (UniProt P03372); test: Relative binding affinity to human recombinant ERalpha receptor using [3H]E2 as substrate after 1 hr by liquid scintillation counting relative to E2; method in brief: as §1
T3 sequence (whole entry): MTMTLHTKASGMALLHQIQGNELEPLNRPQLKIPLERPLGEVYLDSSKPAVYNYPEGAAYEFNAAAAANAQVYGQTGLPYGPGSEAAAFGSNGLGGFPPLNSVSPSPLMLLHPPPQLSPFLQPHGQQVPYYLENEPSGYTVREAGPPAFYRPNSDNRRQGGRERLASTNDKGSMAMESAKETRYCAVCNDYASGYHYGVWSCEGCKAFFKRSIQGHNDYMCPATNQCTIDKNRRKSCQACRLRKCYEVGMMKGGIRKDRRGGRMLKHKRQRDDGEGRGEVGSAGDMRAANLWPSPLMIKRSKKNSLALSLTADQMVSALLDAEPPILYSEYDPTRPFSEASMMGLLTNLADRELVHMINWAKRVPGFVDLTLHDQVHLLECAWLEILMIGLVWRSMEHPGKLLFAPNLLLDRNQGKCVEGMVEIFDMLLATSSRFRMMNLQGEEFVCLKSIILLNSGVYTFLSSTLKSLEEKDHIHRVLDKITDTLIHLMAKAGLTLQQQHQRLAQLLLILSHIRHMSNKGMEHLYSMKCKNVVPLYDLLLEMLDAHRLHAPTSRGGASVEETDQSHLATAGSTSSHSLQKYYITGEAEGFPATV

[6] = biological target: T2, 17-beta-hydroxysteroid dehydrogenase type 1; test: Inhibition of human placenta cytosolic 17betaHSD1 using [3H]E1 as substrate after 10 mins by radioflow detection assay
Method in brief: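 Cytosolic 17β-HSD1 from fresh human placenta, obtained by ammonium sulfate precipitation. Incubated at 37 °C in 50 mM phosphate buffer with 20% glycerol and EDTA, with NADH 500 μM and compound (DMSO 1% final). Started with unlabeled + [3H]-E1 (500 nM final), stopped after 10 min with HgCl2, ether-extracted. E1/E2 quantified by radioflow HPLC as % conversion. At least three independent experiments.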

Callithrix jacchus [7] = species: Callithrix jacchus; test: Inhibition of mormoset placenta cytosolic 17betaHSD1 using [3H]E1 as substrate at 50 nM after 10 mins by radioflow detection assay
[8] = biological target: T4, 17-beta-hydroxysteroid dehydrogenase type 1 (Homo sapiens) (UniProt P14061); test: Inhibition of human placenta cytosolic 17betaHSD1 using [3H]E1 as substrate at 10 nM after 10 mins by radioflow detection assay
T4 sequence (whole entry): T2 sequence (P14061 whole entry)

Row | inhibition (Callithrix jacchus [1]) [%] | IC50 [2] [nM] | IC50 [3] [nM] | RBA [4] [%] | RBA [5] [%] | IC50 [6] [nM] | inhibition (Callithrix jacchus [7]) [%] | inhibition [8] [%] | SMILES
1 | < 10 | 749 | 429 | < 0.1 | < 0.1 | 29 | 19 | – | O=S(=O)(Nc1cccc(-c2c(O)ccc3cc(-c4cccc(O)c4)ccc23)c1)c1ccccc1F
2 | 13 | 1060 | 753 | < 0.1 | < 0.1 | 49 | 28 | > 30 | O=[N+]([O-])c1ccc(S(=O)(=O)Nc2cccc(-c3c(O)ccc4cc(-c5cccc(O)c5)ccc34)c2)cc1
3 | 43 | 391 | 1100 | < 0.1 | < 0.1 | 32 | 79 | – | O=S(=O)(c1ccccc1)n1ccc2c(-c3c(O)ccc4cc(-c5cccc(O)c5)ccc34)cccc21
4 | 11 | 446 | 440 | < 0.1 | < 0.1 | 33 | < 10 | – | Cc1cccc(S(=O)(=O)Nc2cccc(-c3c(O)ccc4cc(-c5cccc(O)c5)ccc34)c2)c1
5 | 20 | 834 | 637 | < 0.1 | < 0.1 | 53 | 24 | – | O=S(=O)(Nc1cccc(-c2c(O)ccc3cc(-c4cccc(O)c4)ccc23)c1)c1ccc(F)cc1
6 | 17 | 374 | 396 | < 0.1 | < 0.1 | 20 | 16 | > 30 | O=[N+]([O-])c1cccc(S(=O)(=O)Nc2cccc(-c3c(O)ccc4cc(-c5cccc(O)c5)ccc34)c2)c1
7 | 36 | 371 | – | < 0.1 | < 0.1 | 690 | 16 | – | O=[N+]([O-])c1ccc(S(=O)(=O)Nc2cccc(-c3c(O)ccc4cc(-c5cccc(O)c5)ccc34)c2)c([N+](=O)[O-])c1
8 | < 10 | 408 | 240 | < 0.1 | < 0.1 | 12 | 31 | – | CC(=O)Nc1ccc(S(=O)(=O)Nc2cccc(-c3c(O)ccc4cc(-c5cccc(O)c5)ccc34)c2)cc1
9 | 17 | 223 | 646 | < 0.1 | < 0.1 | 46 | 14 | > 30 | O=S(=O)(Nc1cccc(-c2c(O)ccc3cc(-c4cccc(O)c4)ccc23)c1)c1cc(F)c(Br)cc1F
10 | 30 | 352 | 1010 | < 0.1 | < 0.1 | 19 | < 10 | – | O=S(=O)(Nc1cccc(-c2c(O)ccc3cc(-c4cccc(O)c4)ccc23)c1)c1ccc(O)cc1
11 | 18 | 1100 | 316 | < 0.1 | < 0.1 | 28 | 25 | > 30 | O=S(=O)(Nc1cccc(-c2c(O)ccc3cc(-c4cccc(O)c4)ccc23)c1)c1cccs1
12 | 21 | 238 | 462 | < 0.1 | < 0.1 | 17 | < 10 | > 30 | O=[N+]([O-])c1ccccc1S(=O)(=O)Nc1cccc(-c2c(O)ccc3cc(-c4cccc(O)c4)ccc23)c1
13 | 30 | 825 | 555 | < 0.1 | < 0.1 | 25 | 25 | – | N#Cc1ccc(S(=O)(=O)Nc2cccc(-c3c(O)ccc4cc(-c5cccc(O)c5)ccc34)c2)cc1
14 | 13 | 535 | 498 | < 0.1 | < 0.1 | 92 | 38 | > 30 | O=S(=O)(Nc1cccc(-c2c(O)ccc3cc(-c4cccc(O)c4)ccc23)c1)c1ccc2ncccc2c1
15 | < 10 | 607 | 402 | < 0.1 | < 0.1 | 30 | 11 | > 30 | N#Cc1cccc(S(=O)(=O)Nc2cccc(-c3c(O)ccc4cc(-c5cccc(O)c5)ccc34)c2)c1
16 | 12 | 996 | – | – | – | 519 | 14 | – | O=S(=O)(c1ccccc1)n1ccc2ccc(-c3c(O)ccc4cc(-c5cccc(O)c5)ccc34)cc21
17 | < 10 | 213 | – | < 0.1 | < 0.1 | 74 | < 10 | > 30 | O=S(=O)(Nc1cccc(-c2c(O)ccc3cc(-c4cccc(O)c4)ccc23)c1)c1ccc(Br)cc1OC(F)(F)F
18 | < 10 | 188 | 525 | < 0.1 | < 0.1 | 31 | 20 | – | Cc1ccccc1S(=O)(=O)Nc1cccc(-c2c(O)ccc3cc(-c4cccc(O)c4)ccc23)c1
19 | 33 | 396 | 462 | < 0.1 | < 0.1 | 22 | < 10 | > 30 | O=S(=O)(Nc1cccc(-c2c(O)ccc3cc(-c4cccc(O)c4)ccc23)c1)c1cccc(F)c1
20 | 11 | 367 | 633 | < 0.1 | < 0.1 | 35 | < 10 | – | Cc1ccc(S(=O)(=O)Nc2cccc(-c3c(O)ccc4cc(-c5cccc(O)c5)ccc34)c2)cc1
